Experiments:
[1] = test system: respiratory complexes I, III, and IV (NADH oxidase activity); assay: NADH oxidase activity; format: biochemical, housefly (Musca domestica); conditions: housefly mitochondria; compound added during NADH oxidation at final 40 nM
Method in brief: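 Housefly crude mitochondria were prepared by homogenizing in 250 mM sucrose, 5.0 mM EDTA, 10 mM Tris-HCl (pH 7.5), then differential centrifugation, and permeabilized by freeze-thawing. Protein was 30 µg/mL in 150 mM KCl, 2.5 mM MgCl₂, 30 mM KPi (pH 7.4) at 30°C. The reaction was started with 150 µM NADH, and NADH oxidation was followed at 340 nm.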

[2] = test system: cytochrome b hemes of complex III; assay: Reduction of cytochrome b hemes in housefly mitochondria; format: biochemical, housefly (Musca domestica); conditions: myxothiazol 8 µM with FloMet 5 µM or antimycin A 2 µM
Method in brief: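 Housefly mitochondria at 0.8 mg/mL were held in 150 mM KCl, 2.5 mM MgCl₂, 1 µM rotenone, 0.2 µM SF6847, 2.0 mM KCN and 30 mM KPi (pH 7.4) at 30°C, and equilibrated with inhibitor(s) for 4 min. Reduction was started with succinate and recorded in dual-wavelength mode. Full reduction was set with excess sodium dithionite.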

[3] = biological target: T1, Qi site of complex III (Lucilia sericata, UniProt A7DT80); assay: MS-based competition binding, Qi site; parameters: species or system green bottle fly (Lucilia sericata); conditions: reporter ligand FloMet 15 nM; two independent experiments
T1 sequence (A7DT80 1-378): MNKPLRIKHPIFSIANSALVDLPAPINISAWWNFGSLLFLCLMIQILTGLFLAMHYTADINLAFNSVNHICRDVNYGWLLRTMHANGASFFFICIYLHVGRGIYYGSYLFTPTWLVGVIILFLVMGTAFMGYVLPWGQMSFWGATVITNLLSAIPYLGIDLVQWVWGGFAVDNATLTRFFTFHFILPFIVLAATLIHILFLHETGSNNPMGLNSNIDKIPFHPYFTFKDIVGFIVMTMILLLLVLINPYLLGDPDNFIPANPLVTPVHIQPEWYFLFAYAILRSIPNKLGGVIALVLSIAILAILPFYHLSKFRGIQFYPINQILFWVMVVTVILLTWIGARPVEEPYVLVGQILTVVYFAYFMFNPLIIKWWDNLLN
Method in brief: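 20–40 µg particles were incubated with reporter and competitor for 1 hr at room temperature in 50 mM Tris-HCl, 120 mM NaCl, 0.1 mM EDTA (pH 7.4) with bacitracin and undecyl maltoside. Bound ligand was filtered, acetonitrile-extracted and quantified by LC-ESI-MS/MS. Ki came from a one-site LogKi fit.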

| inhibition of NADH oxidase activity [1] | SMILES | effect on reduction of cytochrome b hemes, in combination with myxothiazol [2] | displacement of FloMet bound to the Qi site [3] |
| --- | --- | --- | --- |
| almost no inhibition | CCc1nc2cc(C)c(Oc3ccc(OC(F)(F)F)cc3)cc2c(OC(=O)OC)c1C [FLO, 2-ethyl-3,7-dimethyl-6-[4-(trifluoromethoxy)phenoxy]quinolin-4-yl methyl carbonate] | – | – |
| – | CCCCCC[C@H]1C(=O)O[C@H](C)[C@H](NC(=O)c2cccc(NC=O)c2O)C(=O)O[C@@H](C)[C@@H]1OC(=O)CC(C)C [antimycin A] | suppression of the reduction of b hemes | displaced FloMet at low nano molar range |

From paper PMC11770135 (Journal of Pesticide Science, 2024)
